Measurements from article PMC9134258 (ACS Omega, 2022).

How the values were obtained:
[1] = biological target: recombinant ALK kinase domain (aa 1073–1410) (Homo sapiens, UniProt Q9UM73); assay: ELISA-based in vitro kinase assay, recombinant ALK; assay type: biochemical; conditions: 300 μM ATP
Method in brief: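 Purified recombinant ALK kinase domain (aa 1073–1410), wild type or L1196M, was incubated with test compound and Mg++-ATP, then loaded onto peptide substrate-coated wells. Reaction ran at 30 °C for 20 min. After washing, phosphopeptide was quantified with anti-phosphotyrosine antibody PY20. IC50 came from nonlinear regression of normalized data. Inhibition mode was assessed from dose–response curves at increasing ATP concentrations.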

Ba/F3 NPM/ALK cells = assay: Ba/F3 NPM/ALK cell proliferation; assay type: cell-based; conditions: read-out: IC50 Ba/F3 NPM/ALK
Method in brief: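 Ba/F3 cells stably expressing NPM/ALK variants were made by electroporation, selected with G418 (1 mg/mL), then selected again by IL3 withdrawal. Proliferation was measured by [3H]-thymidine incorporation across a dose range of test compound. IC50 was obtained by nonlinear regression of normalized data.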

Ba/F3-parental cells = assay: Parental IL3-dependent Ba/F3 cell proliferation; assay type: cell-based; conditions: Mus musculus, BaF3, read-out: IC50 Ba/F3-parental
Method in brief: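 Cell growth was read by [3H]-thymidine incorporation across a dose range of test compound. IC50 values come from nonlinear regression curve fitting of normalized data.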

Sequence of recombinant ALK kinase domain (aa 1073–1410) (Q9UM73 1073-1410): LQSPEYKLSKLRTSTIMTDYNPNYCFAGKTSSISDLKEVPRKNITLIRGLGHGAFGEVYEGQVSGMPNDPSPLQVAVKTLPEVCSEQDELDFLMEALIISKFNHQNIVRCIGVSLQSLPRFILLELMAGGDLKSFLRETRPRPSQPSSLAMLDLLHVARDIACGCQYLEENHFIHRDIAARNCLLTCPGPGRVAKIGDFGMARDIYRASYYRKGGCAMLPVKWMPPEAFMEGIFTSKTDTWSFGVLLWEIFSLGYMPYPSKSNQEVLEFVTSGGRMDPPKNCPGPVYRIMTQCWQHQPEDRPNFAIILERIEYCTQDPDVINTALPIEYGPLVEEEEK

Clc1cnc2[nH]c3ccc(-c4ccc(N5CCOCC5)cn4)cc3c2c1 [Compound 67]
IC50 ALK ([1]; Table 3, 3-chloro-6-substituted compounds): inactive

COc1ccc(-c2ccc3[nH]c4ncc(C=Cc5ccccc5)cc4c3c2)cc1 [Compound 102]
IC50 (Ba/F3 NPM/ALK cells): 2800 nM | IC50 (Ba/F3-parental cells): > 10000 nM

CCCC#Cc1ccc2c(n1)[nH]c1ccccc12 [Compound 34]
IC50 ALK ([1]; Table 2, 2,6-substituted compounds): inactive
